The results in this text go back to ChEMBL document CHEMBL4680070, “A second generation of 1,2,4-oxadiazole derivatives with enhanced solubility for inhibition of 3-hydroxykynurenine transaminase (HKT) from Aedes aegypti” (RSC Med Chem, 2021).

Calls of active or inactive are those of the source. The rule behind the calls is not given here.

In one test the target is 3-hydroxykynurenine transaminase (Aedes aegypti) (UniProt Q0IG34). Briefly: Competitive inhibition of Aedes aegypti 3-hydroxykynurenine transaminase at 300 uM using varying level of 3-D,L hydroxy kynurenine as substrate by Lineweaver-Burk plot analysis.
3-hydroxykynurenine transaminase (Aedes aegypti), sequence (Q0IG34 whole entry): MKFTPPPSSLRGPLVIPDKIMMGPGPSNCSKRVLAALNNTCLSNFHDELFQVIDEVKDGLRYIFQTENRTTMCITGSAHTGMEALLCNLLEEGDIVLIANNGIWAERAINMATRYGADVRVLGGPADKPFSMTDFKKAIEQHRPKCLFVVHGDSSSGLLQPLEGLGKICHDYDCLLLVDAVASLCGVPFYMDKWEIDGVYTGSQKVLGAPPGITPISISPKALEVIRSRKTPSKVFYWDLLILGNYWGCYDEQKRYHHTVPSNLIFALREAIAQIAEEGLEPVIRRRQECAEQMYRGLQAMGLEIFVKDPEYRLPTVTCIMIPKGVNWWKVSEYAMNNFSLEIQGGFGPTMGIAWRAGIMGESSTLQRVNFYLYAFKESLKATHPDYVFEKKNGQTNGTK
For `O=C(O)CCc1nc(-c2ccccc2)no1`, the inhibition result was “Active”.

System in a further test: not listed separately
The experiment in a line: Inhibition of recombinant Aedes aegypti RecLab N-terminal Trx-fused/His6-tagged 3-hydroxykynurenine transaminase H360M mutant expressed in Escherichia coli Rosetta 2 (DE3) assessed as reduction in conversion of 3-hydroxy kynurenine to xanthurenic-acid using 3-D,L hydroxy kynurenine as substrate preincubated with PLP cofactor and enzyme and 30 mins later incubated with 3-D,L-HK and measured after 5 mins by microplate reader assay. The method in brief:
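Recombinant AeHKT (2 μg) in 200 mM HEPES/100 mM NaCl with 2 mM 3-D,L-HK, 2 mM sodium pyruvate and 40 μM PLP. Reaction ran 5 min at 50 °C and was stopped with 10 mM FeCl3 in 0.1 M HCl. The XA–Fe3+ complex was read at 570 nm, and XA was quantified against a calibration curve. Run in duplicate.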
In the case of `Cc1cccc(-c2noc(CCCC(=O)O)n2)c1`, the IC50 was found to be 54 µM.
The same measure, in the same setting: then `COc1ccc(-c2noc(CCCC(=O)O)n2)cc1`, with 101 µM; and `O=C(O)CCc1nc(-c2ccc(Br)cc2)no1`, with 119 µM.
The same measure, in the same setting: as for `O=C(O)CCc1nc(-c2ccco2)no1`, the figure is 84 µM; as for `O=C(O)CCCc1nc(-c2cccc3ccccc23)no1`, 63 µM; as for `O=C(O)CCCc1nc(-c2ccc(I)cc2)no1`, 42 µM.
Still for that read-out and setting: then `Cc1ccc(-c2noc(CCC(=O)O)n2)cc1`, with 73 µM.
With `O=C(O)CCCc1nc(-c2ccc(Br)cc2)no1`, the IC50 came out at 110 µM.
Same read-out and setting: then `O=C(O)CCc1nc(-c2ccc([N+](=O)[O-])cc2)no1`, with 76 µM; and `O=C(O)CCc1nc(-c2cccc(Br)c2)no1`, with 61 µM; and `O=C(O)CCCc1nc(-c2ccccc2)no1`, with 72 µM.
Same read-out and setting: as for `COc1cccc(-c2noc(CCC(=O)O)n2)c1`, the figure is 157 µM; as for `O=C(O)CCc1nc(-c2cccc([N+](=O)[O-])c2)no1`, 85 µM.
Same read-out and setting: as for `O=C(O)CCCc1nc(-c2ccc(Cl)cc2)no1`, the figure is 294 µM.
In the case of `O=C(O)CCc1nc(-c2cccs2)no1`, the IC50 was 68 µM.
On the same count and under the same terms, then `O=C(O)CCc1nc(-c2ccc3c(c2)OCO3)no1`, with 83 µM.
Same read-out and setting: as for `O=C(O)CCc1nc(-c2ccc(C(F)(F)F)cc2)no1`, the figure is 42 µM; as for `O=C(O)CCc1nc(-c2ccc(Cl)cc2)no1`, 85 µM.
Still for that read-out and setting: then `O=C(O)CCc1nc(-c2ccccc2F)no1`, with 116 µM; and `O=C(O)CCCc1nc(-c2ccc(C(F)(F)F)cc2)no1`, with 70 µM.
With `Cc1ccccc1-c1noc(CCC(=O)O)n1`, the IC50 came to 339 µM.
Same read-out and setting: as for `O=C(O)CCc1nc(-c2ccccc2Cl)no1`, the figure is 77 µM; as for `O=C(O)CCCc1nc(-c2ccc(Cl)c(Cl)c2)no1`, 64 µM.
Same read-out and setting: then `O=C(O)CCc1nc(-c2ccc(F)cc2)no1`, with 124 µM; and `Cc1cccc(-c2noc(CCC(=O)O)n2)c1`, with 110 µM; and `O=C(O)CCc1nc(-c2ccccc2)no1`, with 139 µM.
Still for that read-out and setting: as for `O=C(O)CCc1nc(-c2ccc(Cl)c(Cl)c2)no1`, the figure is 86 µM; as for `O=C(O)CCCc1nc(-c2ccc3c(c2)OCO3)no1`, 87 µM.
For `Cc1ccc(-c2noc(CCCC(=O)O)n2)cc1`, the half-inhibitory concentration (IC50) turned out to be 88 µM.
On the same count and under the same terms, as for `COc1ccc(-c2noc(CCC(=O)O)n2)cc1`, the figure is 35 µM.

Broadly, the IC50 is the point on the concentration scale where inhibition reaches its midpoint.
